Hits are enriched below; roughly 4.7% of the tested compounds scored in any of these assays.
697 NFkB inh: inhibitors of the PMA/ionomycin-induced NF-kB reporter in 697 B cells. 697 B-cell NF-kB luciferase reporter, 16 h. inhibition, % at 4 µM. 0.33% of 330,000 active; in the data active = inhibition above about 35%
IMP-1 inhibitor: blocks Pseudomonas aeruginosa IMP-1 metallo-beta-lactamase; purified IMP-1, nitrocefin hydrolysis, epi-absorbance fluorescence; 0.45% of 290,000 active; inhibition, % at 5.6 µM;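 active = inhibition above the mean plus 3 SD of all compounds in the same screening run, cut at about 4.5% in these data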;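 also: 0% = IMP-1 with DMSO and 100% = DMSO wells lacking enzyme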
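Material – recombinant IMP-1 enzyme, purified · Amount – IMP-1 0.2 nM before substrate addition · Medium – HEPES buffer pH 7.1 with ZnSO4 and Brij 35 · Timing – 25 °C, 15 min preincubation, 25 min reaction · Measured by – plate fluorescence quenching by hydrolysis product, ex 480/em 530 nm · Read-out – percent enzyme inhibition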
aSyn 5UTR inh: 5' untranslated region of α-synuclein, MLPCN primary screen. alpha-synuclein 5'UTR reporter, inhibitor activity. inhibition, % (tested at 7.5 µM). 0.82% of 300,000 active. AID 1813; in the data active = inhibition above about 60%;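 also: H4 neuroglioblastoma cells stably carrying SNCA 5'UTR luciferase fusion; 0% = DMSO wells and 100% = positive control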
Jurkat NFkB inh: inhibitors of the PMA/ionomycin-induced NF-kB reporter in Jurkat cells; inhibition, % at 4 µM; PMA/ionomycin-induced NF-kB luciferase reporter, luminescence; AID 435003; 0.53% of 330,000 active; in the data active = inhibition above about 50%
Mdm2 MdmX PPI: inhibitors of human Mdm2/MdmX interaction; O15151+Q00987; SaOS-2 split-luciferase Mdm2/MdmX complementation, luminescence; inhibition, % at 8 µM; 3% of 330,000 active;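 active = inhibition of at least 50% at 8 µM in the primary screen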
VIM-2 inh: blocks Pseudomonas aeruginosa VIM-2 metallo-beta-lactamase | inhibition, % at 5.6 µM | purified VIM-2, nitrocefin hydrolysis, epi-absorbance fluorescence | 0.89% of 290,000 active;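 active = inhibition above the mean of all tested compounds plus 3 SD, cutoff set per screening run, cut at about 7.5% in these data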;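 also: red hydrolysis product quenches plate fluorescence so inhibitors raise well fluorescence; 0% = enzyme with DMSO and 100% = DMSO without enzyme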
Mdm2 MdmX conf: confirmation of human Mdm2/MdmX interaction inhibitors; shares compounds with Mdm2 MdmX PPI; Mdm2-MdmX binding, luminescent assay; inhibition, % at 8 µM; 55% of 10,000 active; AID 489028; in the data active = inhibition above about 40%
FLuc counter: inhibits full-length luciferase, flagging false Mdm2/MdmX hits; shares compounds with Mdm2 MdmX PPI; SaOS-2 full-length luciferase counterscreen, luminescence; inhibition, % at 8 µM; 77% of 6,200 active;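 active = mean inhibition at 8 µM reaching about 37%, which flags the compound as non-specific, limit read from the data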;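 also: p53-null SaOS-2 cells with luciferase driven by a doxycycline-inducible promoter; compound on cells about two nights before reading with doxycycline added after day one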
The depositor's hits bear a star; nt = no result shown.

SMILES	697 NFkB inh	IMP-1 inhibitor	aSyn 5UTR inh	Jurkat NFkB inh	Mdm2 MdmX PPI	VIM-2 inh	Mdm2 MdmX conf	FLuc counter
O=C(CN1C(=O)/C(=C/c2ccc(F)cc2)SC1=S)N1CCN(CCc2ccccn2)CC1	-10	-3	-9	-6	60*	-5	-11	nt
CCOc1cc(C(=O)O/N=C(\N)c2ccccn2)cc(OCC)c1OCC	-7	-3	-32	-19	77*	-2	68*	85*
COC(=O)c1c(NC(=O)/C=C/c2ccc3c(c2)OCO3)sc(C)c1C	5	0	9	-11	4	-3	nt	nt
CCCc1cc(=O)oc2c(C)c(OCC(=O)N3CCC(C(N)=O)CC3)ccc12	12	-2	-4	6	15	-2	nt	nt
CCCc1nnc(NC(=O)CCS(=O)(=O)Cc2ccccc2)s1	11	-3	-18	9	57*	-3	7	nt
Cc1ccccc1/C(N)=N/OC(=O)c1ccc(F)cc1	-79	0	-177	-48	65*	0	-3	nt
O=C(N/N=C/c1c[nH]c2ccccc12)c1cc(-c2ccc3ccccc3c2)n[nH]1	-213	-5	-37	46	54*	-4	52*	87*
Cc1cccc(NC(=O)CNC(=O)Cn2ncc(Cl)c(Cl)c2=O)c1C	-8	nt	nt	6	100*	nt	56*	52*
O=C(c1ccc2c(=O)n3c(nc2c1)CCCCC3)N1CCN(C(c2ccccc2)c2ccccc2)CC1	-33	-8	51	-12	63*	-2	22	nt
CCOC(=O)c1c(NC(=O)c2cccs2)sc2c1CCN(C(=O)OCC)C2	30	-2	6	26	65*	2	36	nt
CCc1noc(C)c1C(=O)Nc1ccccc1C(C)(C)C	10	-2	9	-6	7	-3	nt	nt
Cc1ccc(S(=O)(=O)N2CCN(CC(=O)N/N=C\c3ccc(Cl)c([N+](=O)[O-])c3)CC2)cc1	9	-2	9	-6	64*	-3	17	nt
O=C(NC(=S)Nc1ccccc1N1CCN(C(=O)c2ccccc2)CC1)c1cccs1	31	-1	31	5	18	-3	nt	nt
COc1cc(OC)cc(-c2c(-c3ccc(F)cc3)c3cc(-c4ccc(OC)nc4)ccc3n2C)c1	15	nt	nt	-10	52*	nt	9	nt
Cc1cccc(NC(=O)c2cccc3c2-c2ccccc2C3=O)n1	0	-2	-36	4	-3	-1	nt	nt
Cc1sc(NC(=O)CSc2nnc(COc3ccc(Cl)cc3)n2C)c(C#N)c1C	-10	-2	17	-8	52*	-2	34	nt
S=C(NNc1ccc2ccccc2c1)NC1CCCCC1	-64	-4	-217	-25	64*	0	55*	34
COc1ccc(-c2nn(-c3ccccc3)cc2C(=O)NC(=S)Nc2cc(Cl)ccc2Cl)cc1	0	1	-8	0	74*	0	43*	51*
O=C(CN1C(=O)C2CCCCC2C1=O)Nc1nc(-c2ccccn2)cs1 (configuration not stated)	-1	-3	46	3	29	-5	nt	nt
O=C(CN1C(=O)S/C(=C\C=C\c2ccccc2)C1=O)Nc1ccc(C(=O)O)cc1	5	1	27	-2	15	-3	nt	nt
NC(=O)C1CCN(C(=O)CN2C(=O)c3ccccc3S2(=O)=O)CC1	16	-4	-3	7	10	-3	nt	nt
CS(=O)(=O)c1ccc2nc(NC(=O)Nc3ccc(Cl)c(Cl)c3)sc2c1	3	1	-21	-7	54*	-1	9	nt
COC(=O)C1=C(C)N(Cc2ccccc2)C(=NCCN2CCOCC2)N[C@H]1CCc1ccccc1	3	nt	nt	-3	31	nt	nt	nt
CCc1cc(-c2[nH]ncc2-c2ccc3c(c2)OCO3)c(O)cc1O	-9	-3	0	26	78*	-4	73*	38*
CC(CO)(CO)NCc1ccc(-c2ccccc2)cc1	-30	-2	-10	2	-15	-1	nt	nt
SMILES	697 NFkB inh	IMP-1 inhibitor	aSyn 5UTR inh	Jurkat NFkB inh	Mdm2 MdmX PPI	VIM-2 inh	Mdm2 MdmX conf	FLuc counter
CN1CCC(N(C)C(=O)c2cc(-c3ccc(F)cc3)nc3ccccc23)CC1	-8	nt	nt	-5	21	nt	nt	nt
O=C(CCN1C(=O)/C(=C/c2ccc(F)cc2)SC1=S)NCCc1ccc(O)cc1	1	-1	-16	1	87*	-2	66*	42*
O=C(Nc1ccc(N2CCN(C(=O)c3ccccc3)CC2)cc1)c1ccc([N+](=O)[O-])o1	nt	1	-19	nt	nt	0	nt	nt
CCOC(=O)c1c(S(=O)(=O)Nc2ccc(F)cc2Cl)c(C)n(C)c1C	16	-4	11	1	-2	0	nt	nt
O=C(CN1C(=O)/C(=C\c2ccc(F)cc2)Oc2ccccc21)N1CCN(c2ccccn2)CC1	-2	-1	13	11	79*	-1	32	79*
CCOc1cc(C(=O)NC(=S)Nn2cnnc2)cc(OCC)c1OCC	11	-4	0	6	-19	-1	nt	nt
COc1cc2[nH]c3c(N4CCN(c5ccccn5)CC4)ncnc3c2cc1OC	32	-2	4	18	69*	7	41*	53*
CCS(=O)(=O)c1ncc(Cl)c(C(=O)Nc2ccc(S(=O)(=O)N3CCC(C)CC3)cc2)n1	-123	-1	65*	30	100*	-2	100*	52*
COc1ccc(-c2sc3ccccc3c2-c2ccc(OCCN3CCCCC3)cc2)cc1	-1	nt	nt	6	88*	nt	20	nt
COc1cc(C(=S)N2CCN(C)CC2)ccc1OCC(=O)NCc1ccccc1	8	0	-2	20	4	2	nt	nt
C=CCN(c1ccccc1C(=O)O)S(=O)(=O)c1ccc(C)cc1	28	-2	15	-1	2	-1	nt	nt
CCOc1ccc(-n2c(SCC)nc3c(c2=O)SCC3)cc1	9	-2	18	5	8	-2	nt	nt
